What was measured:
Erythrocyte = assay: (§1) Hemolytic activity against human RBC at 150 uM incubated for 16 hrs by spectrophotometric analysis; type: ADME, cell-based; settings: erythrocyte, 16 h, 150 µM
Outline: (§2)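 Red blood cells were incubated with compound at 37 °C for 16 h, with 1% saponin as positive and PBS as negative control. Tubes were centrifuged at 2000 rpm for 3 min, and supernatant absorbance was read at 540 nm. Percent hemolysis was calculated relative to the saponin and PBS mean absorbances. Means were compared by ANOVA with Tukey test.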

[1] = Selectivity index, ratio of CC50 for human WI-26VA-4 cells to IC50 for chloroquine-resistant ring-stage Plasmodium falciparum W2 infected in human RBC; type: toxicity; settings: read-out: Ratio CC50/IC50
[2] = Cytotoxicity against human WI26VA4 cells assessed as reduction in cell viability incubated for 48 hrs by MTT assay; type: cell-based
Plasmodium falciparum = assay: Antimalarial activity against chloroquine-resistant Plasmodium falciparum W2 infected in human RBC assessed as reduction in HRP2 level by ELISA; type: functional, organism-based; settings: W2, Erythrocyte
[3] = as §1; type: ADME, cell-based, Erythrocyte; settings: human red blood cells (erythrocytes), read-out: Activity; outline: as §2
Plasmodium berghei [4] = assay: Antimalarial activity against Plasmodium berghei NK65 infected in Swiss mouse assessed as parasitemia at 5 mg/kg, po administered for 4 days and measured on day 9 post infection by Giemsa staining based microscopic analysis (reference value: 100 %); type: functional; settings: time 4 day
Outline: (§3)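 Modified Peters 4-day suppressive test in female Swiss mice infected with P. berghei NK65. Dosing was by gavage, with compounds dissolved in 5% DMSO and diluted in water. Parasitemia was read on Giemsa-stained blood smears. Inhibition of parasite multiplication = [(A−B)/A]×100, where A is the water + 5% DMSO group and B the treated group; both are group mean parasitemias.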

Plasmodium berghei [5] = assay: Antimalarial activity against Plasmodium berghei NK65 infected in Swiss mouse assessed as parasitemia at 5 mg/kg, po administered for 4 days and measured on day 5 post infection by Giemsa staining based microscopic analysis (reference value: 100 %); type: functional; settings: time 4 day; outline: as §3
Plasmodium berghei [6] = assay: Antimalarial activity against Plasmodium berghei NK65 infected in Swiss mouse assessed as parasitemia at 10 mg/kg, po administered for 4 days and measured on day 9 post infection by Giemsa staining based microscopic analysis (reference value: 100 %); type: functional; settings: time 4 day
Outline: (§4)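 Modified suppressive test in female Swiss mice infected with P. berghei NK65. Compounds were solubilized in 5% DMSO, diluted in water, and given by gavage. Parasitemia was read on Giemsa-stained blood smears on days 5 and 9 post-infection. Inhibition of parasite multiplication = [(A−B)/A]×100, where A is parasitemia of the water + 5% DMSO group.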

Plasmodium berghei [7] = assay: Antimalarial activity against Plasmodium berghei NK65 infected in Swiss mouse assessed as parasitemia at 10 mg/kg, po administered for 4 days and measured on day 5 post infection by Giemsa staining based microscopic analysis (reference value: 100 %); type: functional; settings: time 4 day; outline: as §4
Plasmodium berghei [8] = assay: Antimalarial activity against Plasmodium berghei NK65 infected in Swiss mouse assessed as parasitemia at 15 mg/kg, po administered for 4 days and measured on day 9 post infection by Giemsa staining based microscopic analysis (reference value: 100 %); type: functional; settings: time 4 day; outline: as §4
Plasmodium berghei [9] = assay: Antimalarial activity against Plasmodium berghei NK65 infected in Swiss mouse assessed as parasitemia at 15 mg/kg, po administered for 4 days and measured on day 5 post infection by Giemsa staining based microscopic analysis (reference value: 100 %); type: functional; settings: time 4 day; outline: as §4
Ferriprotoporphyrin IX [10] = assay: Binding affinity to Fe(III)PPIX (unknown origin) assessed as association constant by UV-Vis spectrophotometric analysis relative to control
Outline: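 UV-vis titration against Fe(III)PPIX at pH 7.5. Hemin stock was in DMSO and diluted in aqueous DMSO with 0.2 M Tris buffer pH 7.5. A 0.3 mM compound solution in the same solvent ratio was added in aliquots to 2 mL hemin solution. The blank received the same additions, and its absorbance was subtracted. A at 402 nm (Soret band) was fitted to a 1:1 complexation model by nonlinear least squares to give K. Run in triplicate.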

Plasmodium berghei [11] = assay: Antimalarial activity against Plasmodium berghei NK65 infected in Swiss mouse assessed as parasitemia at 25 mg/kg, po administered for 4 days and measured on day 5 post infection by Giemsa staining based microscopic analysis (reference value: 100 %); type: functional; settings: time 4 day; outline: as §4
Plasmodium berghei [12] = assay: Antimalarial activity against Plasmodium berghei NK65 infected in Swiss mouse assessed as parasitemia at 25 mg/kg, po administered for 4 days and measured on day 9 post infection by Giemsa staining based microscopic analysis (reference value: 100 %); type: functional; settings: time 4 day; outline: as §4
Ferriprotoporphyrin IX [13] = assay: Binding affinity to Fe(III)PPIX (unknown origin) assessed as reduction in hypochromism by UV-Vis spectrophotometric analysis relative to control; settings: concentration not given here
Outline: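 Soret band (402 nm) absorbance of Fe(III)PPIX in Tris pH 7.5/aqueous DMSO was followed while 0.3 mM compound was titrated in to saturation. The blank was treated the same way to subtract compound absorbance. Hypochromism was taken as the percentage reduction in absorption intensity. Run in triplicate.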

## CC1(C)[C@@H](O[C@@H]2OC[C@H](O[C@@H]3OC[C@@H](O)[C@H](O)[C@H]3O)[C@H](O[C@H]3O[C@H](CO)[C@@H](O)[C@H](O)[C@H]3O)[C@H]2O[C@@H]2O[C@H](CO)[C@@H](O)[C@H](O)[C@H]2O[C@H]2O[C@H](CO)[C@@H](O)[C@H](O)[C@H]2O)CC[C@]2(C)[C@H]3CCC45OCC6(CC[C@@](C)(C=O)C[C@@H]64)[C@H](O)C[C@@]5(C)[C@]3(C)CC[C@@H]12 (some centres undefined) [SAPONIN]
Erythrocyte
  Activity: Toxic

## COc1cc(/C=N/Nc2ccnc3cc(Cl)ccc23)ccc1O
[1]
  selectivity ratio: 45.8
[2]
  CC50 at 48 h: 10.8 µM
Plasmodium falciparum
  IC50: 0.235 µM
[3]
  hemolysis at 16 h, 150 µM: < 10%

## O=C(O)c1ccc(/C=N/Nc2ccnc3cc(Cl)ccc23)cc1
[1]
  selectivity ratio: 245
[2]
  CC50 at 48 h: 82 µM
Plasmodium falciparum
  IC50: 0.335 µM
[3]
  hemolysis at 16 h, 150 µM: < 10%

## C[C@@H]1CC[C@H]2[C@@H](C)C(=O)O[C@@H]3O[C@@]4(C)CC[C@@H]1[C@]32OO4 [ARTEMISININ]
Plasmodium berghei [4]
  Activity: 96.64%
Plasmodium berghei [5]
  Activity: 94.9%

## CCN(CC)CCCC(C)Nc1ccnc2cc(Cl)ccc12 (centres undefined) [CHLOROQUINE]
Plasmodium berghei [6]
  Activity: 41.27%
Plasmodium berghei [7]
  Activity: 94.04%
[2]
  CC50 at 48 h: > 19.4 µM
Erythrocyte
  Activity: Non-Toxic

## Oc1ccc(/C=N/Nc2ccnc3cc(Cl)ccc23)c(O)c1
[1]
  selectivity ratio: 30.9
[2]
  CC50 at 48 h: 7.27 µM
Plasmodium falciparum
  IC50: 0.235 µM
[3]
  hemolysis at 16 h, 150 µM: < 10%

## O=C(O)c1ccc(/C=N/CCNc2ccnc3cc(Cl)ccc23)cc1
Plasmodium berghei [8]
  Activity: 21.67%
[1]
  selectivity ratio: > 195
[2]
  CC50 at 48 h: > 28.3 µM
Plasmodium berghei [9]
  Activity: 72.64%
Plasmodium falciparum
  IC50: 0.145 µM
[3]
  hemolysis at 16 h, 150 µM: < 10%

## O=Cc1ccc(/C=N/CCNc2ccnc3cc(Cl)ccc23)cc1
[1]
  selectivity ratio: 861
[2]
  CC50 at 48 h: 138 µM
Plasmodium falciparum
  IC50: 0.16 µM

## Oc1ccc(/C=N/CCNc2ccnc3cc(Cl)ccc23)cc1
[1]
  selectivity ratio: 802
[2]
  CC50 at 48 h: 130 µM
Plasmodium falciparum
  IC50: 0.162 µM
[3]
  hemolysis at 16 h, 150 µM: < 10%

## Oc1ccccc1/C=N/CCNc1ccnc2cc(Cl)ccc12
[1]
  selectivity ratio: 97.4
[2]
  CC50 at 48 h: 25.3 µM
Plasmodium falciparum
  IC50: 0.26 µM
[3]
  hemolysis at 16 h, 150 µM: < 10%

## Oc1ccc(/C=N/CCNc2ccnc3cc(Cl)ccc23)c(O)c1
Ferriprotoporphyrin IX [10]
  log K: 4.77
Plasmodium berghei [11]
  Activity: 93.7%
Plasmodium berghei [12]
  Activity: 41.01%
Ferriprotoporphyrin IX [13]
  inhibition: 50.4%
Plasmodium berghei [8]
  Activity: 40.13%
[1]
  selectivity ratio: 990
[2]
  CC50 at 48 h: 171 µM
Plasmodium berghei [9]
  Activity: 71.15%
Plasmodium falciparum
  IC50: 0.172 µM
[3]
  hemolysis at 16 h, 150 µM: < 10%

## Oc1cc(O)cc(/C=N/Nc2ccnc3cc(Cl)ccc23)c1
[1]
  selectivity ratio: 20.6
[2]
  CC50 at 48 h: 12.9 µM
Plasmodium falciparum
  IC50: 0.625 µM
[3]
  hemolysis at 16 h, 150 µM: < 10%

## Oc1cc(O)cc(/C=N/CCNc2ccnc3cc(Cl)ccc23)c1
[1]
  selectivity ratio: 387
[2]
  CC50 at 48 h: 79.3 µM
Plasmodium falciparum
  IC50: 0.205 µM
[3]
  hemolysis at 16 h, 150 µM: < 10%

Source: ChEMBL document CHEMBL4732215, “In vitro and in vivo antiplasmodial activity of novel quinoline derivative compounds by molecular hybridization” (Eur J Med Chem, 2021)
